CCR6 antag: blocks CCL20-driven beta-arrestin recruitment at human CCR6. P51684. CHO-K1 CCR6 PathHunter beta-arrestin, luminescence, CCL20-stimulated. inhibition, % at 20 µM. 340,000 tested, 0.49% active. AID 493098;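 active = compounds whose inhibition of the agonist-driven luminescence signal at 20 µM reaches about 50%, limit read from the data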;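 also: cells stimulated with CCL20 at 14 nM final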
APJ antagonist: antagonists of human APJ apelin receptor; P35414; CHO-K1 APJ beta-arrestin complementation, luminescence; inhibition, % at 20 µM; 330,000 tested, 0.32% active; AID 2521;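 active = inhibition above about 40% at 20 µM, limit read from the data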;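 also: cells challenged with 10 nM apelin-13 agonist together with compound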
Target sequence (P35414 whole entry, looked up): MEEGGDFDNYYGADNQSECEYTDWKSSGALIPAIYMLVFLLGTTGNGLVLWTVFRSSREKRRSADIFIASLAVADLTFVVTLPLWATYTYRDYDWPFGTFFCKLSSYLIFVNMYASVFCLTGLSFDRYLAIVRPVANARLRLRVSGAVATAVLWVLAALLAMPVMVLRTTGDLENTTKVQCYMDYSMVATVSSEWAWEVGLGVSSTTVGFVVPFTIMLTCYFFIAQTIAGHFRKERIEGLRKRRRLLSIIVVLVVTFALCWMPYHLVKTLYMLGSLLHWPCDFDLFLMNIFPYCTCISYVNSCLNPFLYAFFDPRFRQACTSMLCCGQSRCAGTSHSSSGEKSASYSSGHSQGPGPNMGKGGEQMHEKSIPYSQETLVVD
CXCR6 inh: inhibitors of human CXCR6 receptor; CHO-K1 PathHunter CXCR6 beta-arrestin, luminescence; inhibition, % at 20 µM; 360,000 tested, 0.36% active; in the data active = inhibition above about 34%, passing the limit was not always enough;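 also: antagonist mode with CXCL16 agonist at 10 nM final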
APJ ag: activates the human apelin receptor APJ | CHO-K1 APJ PathHunter beta-arrestin, luminescence; 0% DMSO wells, 100% apelin | P35414 | AID 2520 | 330,000 tested, 0.11% active | activation, % at 20 µM;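 active = activation more than six SD over the plate average, tested at 20 µM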
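Assay system: engineered CHO-K1 APJ arrestin reporter cells; Amount: 1000 CHO-K1 reporter cells seeded per well; Dosing: one dose, 20 µM compound, 1% DMSO; Times: compound stimulation 90 min at 25 °C, detection 60 min; Measured by: luminescent beta-gal fragment complementation, chemiluminescent substrate; Read-out: APJ–arrestin association signal; Controls: DMSO vs Apelin-13 10 nM.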
B2AR ag: activates human beta-2 adrenergic receptor causing internalization. 340,000 tested, 0.43% active. P07550. Am2.2-beta2AR cells, FAP receptor internalization, flow cytometry. response, % (concentration not given with the values);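 active = response above a set limit, near 3 SD of response in nonfluorescent compounds, cut at about 42% in these data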
PfGluPho inh: PfG6PD (Plasmodium falciparum) enzyme inhibition. PfGluPho enzyme, NADPH resazurin-diaphorase fluorescence. inhibition, % at 20 µM. 350,000 tested, 0.78% active;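 active = inhibition reaching at least a set limit at 20 µM in the primary screen, cut at about 59% in these data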
Numbers stand for hits; . = inactive; / = not tested or not shown. In the library only some 1.7% were active in any assay of this set; here they are far more common.

SMILES | CCR6 antag | APJ antagonist | CXCR6 inh | APJ ag | B2AR ag | PfGluPho inh
COC(=O)CCC(=O)N1CCC(Oc2cccc(C(=O)NCc3ccccn3)c2)CC1 | / | / | . | / | / | .
N#C/C(=C\c1ccc(O)c(O)c1)S(=O)(=O)c1ccccc1 | 53 | . | . | . | . | .
O=C(O)c1ccccc1C=NNc1ccc([N+](=O)[O-])cn1 | . | / | . | / | . | .
Cc1ccc(C(=C2C3C=CC2C2C(=O)NC(=O)C32)c2ccc(C)cc2)cc1 (stereo unspecified) | 54 | . | . | . | . | .
CCOC(=O)Cc1csc(NC(=O)CSc2nccn2C)n1 | . | . | . | . | . | .
COc1ccccc1C(=O)Nc1nnc(SCC(=O)NC2CCCC2)s1 | . | . | . | . | . | .
NC(N)=N/N=C/c1ccccc1 | . | . | . | . | . | .
CN(C(=S)NC(=O)C12CC3CC(CC(C3)C1)C2)c1ccc(O)cc1 | . | . | . | . | . | 103
CCN(CC)c1ccc(NC(=O)CSc2n[nH]c(-c3ccco3)n2)cc1 | . | . | . | . | . | .
S=C(NCCc1ccccc1)N1CCC2CC1c1c(Cl)cccc12 (stereo unspecified) | / | / | . | / | / | .
CCOc1cc(/C=C(/C#N)C(=O)Nc2ccc(O)cc2)cc(Br)c1O | . | . | . | . | 52 | .
N#C/C(=C\c1ccc(-c2cccc([N+](=O)[O-])c2)o1)C(=O)Nc1nc(-c2cccs2)cs1 | 84 | . | . | . | . | .
Cc1ccccc1C(=O)Nc1ccnn1C1CCN(Cc2ccncc2)CC1 | . | . | . | . | . | .
CCOC(=O)c1sc(N)c(C(=O)OC)c1C | . | . | . | . | . | .
Nc1ncc(Br)cc1N=Cc1ccccc1 | . | . | . | . | . | 89
Oc1cc(-c2ccccc2)c2ccccc2c1 | . | . | . | . | . | 101
Cc1cccc(N2CCN(C(=O)CCC(=O)N3Cc4ccccc4Oc4ncccc43)CC2)c1C | . | . | . | . | . | .
O=C1CCC(/C=C/c2ccccc2)=NN1Cc1ccccc1Cl | . | . | . | . | 43 | .
CCCN(CCC)C(=O)c1cc([N+](=O)[O-])cc2c1-c1ccc([N+](=O)[O-])cc1C2=C(C#N)C#N | 66 | . | / | . | / | .
O=[N+]([O-])c1cc(S(=O)(=O)N2CCCCCC2)ccc1F | . | / | . | / | 50 | .
N#C/C(=N/Nc1ccc([N+](=O)[O-])cc1)C(=N)N1CCCCC1 | . | / | . | / | . | .
O=C(CNC(=O)c1nn(Cc2ccccc2)c(=O)c2ccccc12)Nc1ccc(F)c(F)c1F | . | . | . | . | . | .
Cc1cc2c(=O)n(C)c(SCC(=O)Nc3ccccc3C)nc2s1 | . | . | . | . | . | .
CC(C)(C)[C@H]1COC(=O)CC/C=C\C[C@H](CC(=O)N(CCO)Cc2ccccc2)C(=O)N1 | . | . | . | . | . | .
COc1ccc(NC(=S)NC(NC(=O)c2ccc(Cl)cc2Cl)C(Cl)(Cl)Cl)c([N+](=O)[O-])c1 (stereo unspecified) | . | . | 33.3 | . | . | .
SMILES | CCR6 antag | APJ antagonist | CXCR6 inh | APJ ag | B2AR ag | PfGluPho inh
O=C(NCc1cc(Cl)cc(Cl)c1)c1ccc2nc(COCCO)[nH]c2c1 | / | / | . | / | / | /
O=C(NNc1ccccc1)c1ccccc1 | . | / | . | / | . | .
Cc1ccc(NC(=S)NCCc2ccccc2)nc1 | . | . | . | . | . | .
Cc1nc2ccccn2c1C(=O)N=Nc1c(O)n(CCC(C)C)c2ccccc12 | . | . | . | . | 45.4 | .
CC1=NN(c2ccccc2)C(=O)/C1=C\C=C\c1ccccc1 | . | . | . | . | . | .
Fc1ccc(CNC(=S)Nc2ccc(Cl)cc2Cl)cc1 | . | . | . | . | . | .
O=C(O)c1cc(-c2ccc(/C=N/Nc3ccc([N+](=O)[O-])cn3)o2)ccc1Cl | 51 | / | . | / | . | .
Cc1ccc(Cl)cc1N1CCN(C(=O)c2cc3c(=O)n(C)c4ccccc4c3n2C)CC1 | . | . | . | 13 | . | .
CCC1=NN(C(=O)c2ccc(Cl)cc2)C(O)(c2ccc(C)cc2)C1 (stereo unspecified) | 64 | . | . | . | . | .
CC(C)CC(NC(=O)C1CCCN1C(=O)OC(C)(C)C)C(=O)NCC(N)=O (stereo unspecified) | . | / | . | / | . | .
C[C@@H](NCCCn1ccc(NC(=O)OCc2ccccc2)nc1=O)c1cccc2ccccc12 | . | / | . | / | 44 | .
CC1=NN(c2ccccc2)C(=O)/C1=C/C=C/c1ccc(N(C)C)cc1 | 89 | / | 71 | / | . | .
CC1=NOC(=O)/C1=C\c1ccc(-c2ccc(Br)cc2)o1 | 76 | / | 41 | / | 83 | .
CCN(CC)C(=O)C1=C(C)N(CCC2=CCCCC2)C(=O)C(CC(=O)NCCc2ccccn2)C1 (stereo unspecified) | / | / | . | / | / | .
CCOC(=O)C(=O)NCC(c1ccco1)S(=O)(=O)c1cccs1 (stereo unspecified) | . | . | . | . | . | .
O=C1C=CC2(O[C@H](c3ccccc3)[C@@H](c3ccccc3)O2)[C@H](Sc2ccccc2O)C1 | 104 | / | 94 | / | 42 | .
Fc1cccc(Cc2c(C3CCCCC3)nc3ccc(Cl)cn23)c1 | / | / | . | / | / | /
CS(=O)(=O)c1ncc(Cl)c(C(=O)Nc2ccc3ccccc3c2)n1 | 81 | / | 70 | / | 48 | .
N#Cc1nccnc1S(=O)(=O)c1cccs1 | . | 56 | / | . | . | .
CCOC(=O)Cn1c(=NC(=O)c2ccc([N+](=O)[O-])s2)sc2ccccc21 | 54 | . | . | . | . | .
CC(=O)N(c1ccccc1C)C1CCCC1 | . | . | . | . | . | .
COc1ccc(-c2nnc(SC)nc2-c2ccc(OC)c([N+](=O)[O-])c2)cc1[N+](=O)[O-] | . | . | . | . | . | .
CC(Oc1ccccc1)C(=O)N=C1SC2CS(=O)(=O)CC2N1c1ccccc1 (stereo unspecified) | . | . | . | . | . | .
N#CC1=C(N)C2=CCCC[C@H]2[C@H](c2ccccc2)C1(C#N)C#N | . | . | . | . | . | .
COc1ccc(CCC(=O)NNC(=O)Nc2cc(Cl)ccc2C)cc1 | . | . | . | . | . | .
O=C(CSc1nc(-c2ccco2)cc(C(F)(F)F)n1)NCCCn1ccnc1 | . | . | 48 | . | . | .
CN(Cc1ccccc1)C(=S)NC(=O)c1ccc(-c2ccccc2)cc1 | 57 | . | . | . | . | .
COc1cc(C(=O)Nc2scc(-c3ccc(Br)cc3)c2C(=O)O)cc(OC)c1OC | . | . | . | . | . | 59
N#CC1=C2SCC(O)(c3ccccc3)N2C(=O)CC1c1ccccc1 (stereo unspecified) | . | . | . | . | . | .
COC(=O)/C(=C\c1ccc([N+](=O)[O-])o1)NC(=O)c1ccccc1 | . | . | . | . | 56 | .

High-throughput results from PubChem BioAssay.
